In article PMC3517057 (ChemMedChem, 2012):

How the values were obtained:
mGlu5 [1] = biological target: T1, mGlu5 (Rattus norvegicus, UniProt P31424); test: mGlu5 calcium mobilization assay; assay type: cell-based
C57Bl/6J mice [2] = details: low doses; cited from earlier work
mGlu5 [3] = biological target: T1, mGlu5; test: Effect on glutamate CRC in rat cortical astrocytes; assay type: cell-based; details: 300 nM, 1 µM, 30 µM 18k
rat mGlu5 = rat mGlu5 (Rattus norvegicus, UniProt P31424); test: Glutamate-induced ERK1/2 phosphorylation in HEK293 cells expressing rat mGlu5; assay type: cell-based; details: 10 nM to 1 µM 18k
mGlu1–4 and mGlu6–8 = test: Selectivity against other mGlu receptors; assay type: cell-based; details: 10 µM
adenosine A3 receptor = biological target: T2, adenosine A3 receptor (Homo sapiens, UniProt P0DMS8); test: Ricerca LeadProfilingScreen radioligand binding, adenosine A3 receptor; details: 10 µM
T2 sequence (P0DMS8 1-318): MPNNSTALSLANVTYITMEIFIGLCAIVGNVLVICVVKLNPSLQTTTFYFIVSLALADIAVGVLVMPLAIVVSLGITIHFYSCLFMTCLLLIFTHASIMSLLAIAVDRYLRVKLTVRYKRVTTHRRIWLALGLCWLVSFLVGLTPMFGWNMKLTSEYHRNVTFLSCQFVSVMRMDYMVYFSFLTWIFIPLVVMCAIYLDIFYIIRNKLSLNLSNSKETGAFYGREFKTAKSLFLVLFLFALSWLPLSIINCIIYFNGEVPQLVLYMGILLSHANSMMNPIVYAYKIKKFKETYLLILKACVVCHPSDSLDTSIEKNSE
In short: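 The test compound was run at 10 µM in a commercial profiling panel of radioligand binding assays covering 68 primary molecular targets, including GPCRs, kinases and ion channels.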

[4] = system: 68 primary molecular targets (GPCRs, kinases, ion channels); test: Ricerca LeadProfilingScreen radioligand binding panel; details: 10 µM
[5] = Metabolic stability in human liver microsomes; assay type: in vitro ADME; details: 1 µM, 15 min, 37 °C, NADPH
In short: (§1)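 Test compound at 1 µM was incubated with human or mouse liver microsomes in phosphate buffer with NADPH cofactor, for 15 min at 37 °C with shaking.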

[6] = Metabolic stability in mouse liver microsomes; assay type: in vitro ADME; details: 1 µM, 15 min, 37 °C, NADPH
In short: as §1

[7] = Exposure following oral dosing in mice; assay type: in vivo
[8] = Plasma and brain exposure after intraperitoneal dosing in mice; assay type: in vivo, male CD-1 mice; details: 10 mg/kg i.p.
In short: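 Male CD-1 mice received 10 mg/kg i.p. as a microsuspension in 10% tween 80, with two mice per time point. Brain and plasma were sampled at 0.5, 1, 3 and 6 h post dose.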

[9] = Protein binding in mouse plasma; assay type: in vitro ADME; details: rapid equilibrium dialysis
[10] = Binding to mouse brain homogenates; assay type: in vitro ADME; details: rapid equilibrium dialysis
mice [11] = test: Marble burying model of anxiety; assay type: in vivo; details: for Inhibition of marble burying: 15 minute pretreatment; for Sedation: marble burying study, i.p., all dosing groups
In short: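 Mice were scored for burying glass marbles in deep bedding. Test compound or the MTEP positive control (15 mg/kg) was given i.p. in 10% tween 80 vehicle 15 min before testing. Testing ran from 15 to 45 min post dose, with n=12 per dosing group. Significance was P < 0.05 vs vehicle by Dunnett's test.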

C57Bl/6J mice [12] = test: Operant sensation seeking; assay type: in vivo
mice [13] = details: cited from earlier work
[14] = mGlu5 calcium mobilization, average of at least three determinations

T1 sequence (P31424 21-1203): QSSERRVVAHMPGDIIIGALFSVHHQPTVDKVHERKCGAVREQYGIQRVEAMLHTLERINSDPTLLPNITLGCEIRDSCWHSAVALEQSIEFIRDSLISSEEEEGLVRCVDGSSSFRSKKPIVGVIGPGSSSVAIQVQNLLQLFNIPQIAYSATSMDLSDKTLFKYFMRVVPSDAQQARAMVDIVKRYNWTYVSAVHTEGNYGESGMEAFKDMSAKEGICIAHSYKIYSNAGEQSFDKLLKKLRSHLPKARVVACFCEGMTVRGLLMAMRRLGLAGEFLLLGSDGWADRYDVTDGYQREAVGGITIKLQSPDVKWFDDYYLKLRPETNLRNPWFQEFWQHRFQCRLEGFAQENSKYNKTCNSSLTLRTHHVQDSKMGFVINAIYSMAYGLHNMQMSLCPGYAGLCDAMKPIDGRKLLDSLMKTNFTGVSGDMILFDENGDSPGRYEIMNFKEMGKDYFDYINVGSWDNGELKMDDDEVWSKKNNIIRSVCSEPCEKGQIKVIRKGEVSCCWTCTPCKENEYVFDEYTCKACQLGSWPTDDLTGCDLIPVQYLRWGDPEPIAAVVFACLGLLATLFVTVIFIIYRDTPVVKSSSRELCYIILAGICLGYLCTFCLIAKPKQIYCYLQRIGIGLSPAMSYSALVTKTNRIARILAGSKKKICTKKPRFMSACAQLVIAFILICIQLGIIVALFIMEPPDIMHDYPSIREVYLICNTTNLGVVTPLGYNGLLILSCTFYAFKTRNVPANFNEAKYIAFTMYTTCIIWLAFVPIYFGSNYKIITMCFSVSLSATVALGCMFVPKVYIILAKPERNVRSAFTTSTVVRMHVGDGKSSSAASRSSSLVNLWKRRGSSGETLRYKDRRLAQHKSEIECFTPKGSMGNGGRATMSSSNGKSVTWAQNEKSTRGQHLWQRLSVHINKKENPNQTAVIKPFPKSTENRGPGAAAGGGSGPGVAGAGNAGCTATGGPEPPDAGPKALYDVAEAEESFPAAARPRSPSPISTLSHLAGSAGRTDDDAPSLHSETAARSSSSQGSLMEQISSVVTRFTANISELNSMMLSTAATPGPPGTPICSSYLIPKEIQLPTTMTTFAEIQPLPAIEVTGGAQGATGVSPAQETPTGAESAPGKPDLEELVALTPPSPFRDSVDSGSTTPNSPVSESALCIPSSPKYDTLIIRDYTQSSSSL
Chain of rat mGlu5 (P31424 21-1203): as above

## CCOc1ccccc1-c1nc(Nc2nc3ccccc3o2)ncc1C#N [18r]
mGlu5 [1]; [14]
  IC50: 6580 ± 1670 nM

## OCCN1CCN(CC/C=C2/c3ccccc3Sc3ccc(C(F)(F)F)cc32)CC1 [cis-flupenthixol]
C57Bl/6J mice [2]
  Responding for OSS stimuli: increased responding for OSS stimuli

## N#Cc1cnc(Nc2nc3ccccc3o2)nc1-c1ccc(F)cc1 [18k]
mGlu5 [1]; [14]
  IC50: 91 ± 22 nM
mGlu5 [3]
  Effect on glutamate concentration response curve: induced a rightward shift in the glutamate concentration response curve (CRC) and reduced the maximal effect of glutamate
Rat mGlu5
  Effect on ERK1/2 phosphorylation response to glutamate: blocked the effect of glutamate in a concentration dependent manner
mGlu1–4 and mGlu6–8
  Activity against other mGlu receptors: no observable activity
Adenosine A3 receptor
  inhibition of binding: 73%
[4]
  Inhibition of radioligand binding in 68-target panel: inhibition of more than 50% of radioligand binding was observed only in the adenosine A3 receptor assay
[5]
  Stability in liver microsomes: Enhanced stability relative to 13
[6]
  Stability in liver microsomes: Enhanced stability relative to 13
[7]
  Exposure in plasma and brain: no exposure above detectable limits in either plasma or brain
[8]
  Brain AUC: 1006 ng·h/g
  Plasma AUC: 224 ng·h/mL
[8]; 0.5 h
  Brain [ ]: 136 ng/mL
  Brain:Plasma ratio: 4.3
  Plasma [ ]: 31.8 ng/mL
[8]; 30 minutes
  average brain concentration: 0.41 µM
[8]; 1 h
  Brain [ ]: 283 ng/mL
  Brain:Plasma ratio: 4.4
  Plasma [ ]: 64.7 ng/mL
[8]; 1 hour post dose
  brain concentration: 850 nM
[8]; 3 h
  Brain [ ]: 193 ng/mL
  Brain:Plasma ratio: 4.3
  Plasma [ ]: 45.4 ng/mL
[8]; 6 h
  Brain [ ]: 68 ng/mL
  Brain:Plasma ratio: 7.4
  Plasma [ ]: 9.2 ng/mL
[8]; exposure ratio, to 1
  brain to plasma ratio: more than 4
[9]
  bound to mouse plasma: 99.4%
[10]
  bound to mouse brain homogenates: 99.5%
Mice [11]; 56.6 mg/kg i.p. (highest dose), P < 0.05 vs. vehicle
  Inhibition of marble burying: Significant inhibition of marble burying
Mice [11]
  Sedation: No sedation was observed
C57Bl/6J mice [12]; both 30 and 56.6 mg/kg doses i.p., P < 0.05 vs. vehicle
  Efficacy in OSS: significant efficacy
C57Bl/6J mice [12]; i.p., dose response
  Progressive ratio responding for OSS stimuli: dose dependently reduced progressive ratio responding for OSS stimuli
C57Bl/6J mice [12]; i.p., food control
  Effect on responding for a food reinforcer: no significant effects

## N#Cc1cnc(Nc2nc3ccccc3o2)nc1-c1ccc(Cl)cc1F [18y]
mGlu5 [1]; [14]
  IC50: 375 ± 90 nM

## N#Cc1cnc(Nc2nc3ccccc3o2)nc1-c1ccc(C(F)(F)F)cc1 [18m]
mGlu5 [1]; [14]
  IC50: > 30000 nM

## N#Cc1cnc(Nc2nc3ccccc3o2)nc1-c1cccs1 [18ee]
mGlu5 [1]; [14]
  IC50: > 10000 nM

## N#Cc1cnc(Nc2nc3ccccc3o2)nc1-c1ccccc1 [compound 13]
mGlu5 [1]; [14]
  IC50: 89 ± 32 nM
mGlu5 [1]; original batch of virtual screen hit (ChemDiv), 10-point CRC
  IC50: 75 nM

## Cc1cccc(C#Cc2ccccc2)n1 [MPEP]
Mice [13]
  Efficacy in marble burying model: effective

## Cc1nc(C#Cc2cccnc2)cs1 [MTEP, reference compound]
Mice [11]; 15 mg/kg i.p., positive control
  Inhibition of marble burying: Robust inhibition of marble burying
Mice [11]
  Sedation: No sedation was observed

## N#Cc1cnc(Nc2nc3ccccc3o2)nc1-c1ccc(F)c(F)c1 [18t]
mGlu5 [1]; [14]
  IC50: 2580 ± 1170 nM

## CN1CC(=O)NC1=NC(=O)Nc1cccc(Cl)c1 [fenobam]
Mice [13]
  Efficacy in marble burying model: effective

## COc1ccccc1-c1nc(Nc2nc3ccccc3o2)ncc1C#N [18g]
mGlu5 [1]; [14]
  IC50: 62 ± 10 nM

## COc1cc(F)ccc1-c1nc(Nc2nc3ccccc3o2)ncc1C#N [18z]
mGlu5 [1]; [14]
  IC50: 217 ± 10 nM
